Reference: ChEMBL document CHEMBL4622984, “Structure-Based Design of a Bromodomain and Extraterminal Domain (BET) Inhibitor Selective for the N-Terminal Bromodomains That Retains an Anti-inflammatory and Antiproliferative Phenotype” (J Med Chem, 2020)

Assays:
[1] = target: Bromodomain-containing protein 4 (Homo sapiens, UniProt O60885, Y97A); assay: Displacement of Alexa Fluor 647 labelled I-BET762 from N-terminal His6-tagged human BRD4 BD2 (1 to 477 residues)/BD1 Y97A mutant expressed in Escherichia coli after 1 hr by TR-FRET assay
[2] = target: Bromodomain-containing protein 4 (Homo sapiens, UniProt O60885, Y390A); assay: Displacement of Alexa Fluor 647 labelled I-BET762 from N-terminal His6-tagged human BRD4 BD1 (1 to 477 residues)/BD2 Y390A mutant expressed in Escherichia coli after 1 hr by TR-FRET assay
[3] = target: Bromodomain-containing protein 3 (Homo sapiens, UniProt Q15059, Y73A); assay: Displacement of Alexa Fluor 647 labelled I-BET762 from N-terminal His6-tagged human BRD3 BD2 (1 to 435 residues)/BD1 Y73A mutant expressed in Escherichia coli after 1 hr by TR-FRET assay
Chain of Bromodomain-containing protein 3 (Homo sapiens, UniProt Q15059, Y73A) (Q15059 2-726 Y73A limits assumed): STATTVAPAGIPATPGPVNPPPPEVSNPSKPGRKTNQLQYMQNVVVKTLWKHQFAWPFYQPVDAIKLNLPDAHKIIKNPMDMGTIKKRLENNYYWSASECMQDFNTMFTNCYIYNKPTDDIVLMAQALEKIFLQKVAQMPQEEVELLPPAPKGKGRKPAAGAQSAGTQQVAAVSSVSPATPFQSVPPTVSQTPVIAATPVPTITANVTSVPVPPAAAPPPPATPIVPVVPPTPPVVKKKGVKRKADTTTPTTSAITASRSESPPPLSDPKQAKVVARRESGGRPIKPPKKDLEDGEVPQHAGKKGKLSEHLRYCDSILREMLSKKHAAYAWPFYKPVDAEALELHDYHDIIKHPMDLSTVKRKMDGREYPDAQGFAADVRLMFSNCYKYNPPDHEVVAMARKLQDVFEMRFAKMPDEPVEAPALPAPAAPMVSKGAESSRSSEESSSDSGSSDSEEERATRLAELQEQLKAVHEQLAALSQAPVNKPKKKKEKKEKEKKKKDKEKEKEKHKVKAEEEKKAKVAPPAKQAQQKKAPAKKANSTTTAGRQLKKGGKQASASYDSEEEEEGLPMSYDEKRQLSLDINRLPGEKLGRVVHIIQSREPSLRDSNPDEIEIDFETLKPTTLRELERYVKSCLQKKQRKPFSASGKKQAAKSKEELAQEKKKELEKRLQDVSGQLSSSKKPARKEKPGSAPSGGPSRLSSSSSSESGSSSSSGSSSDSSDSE
Procedure, shortened: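 Single-mutant tandem bromodomain constructs (Tyr→Ala in the other domain), N-terminal 6His, expressed in E. coli. Compounds were titrated from 10 mM DMSO stocks. Protein at 10 nM in 50 mM HEPES, 50 mM NaCl, 1 mM CHAPS, pH 7.4 with Alexa Fluor 647–I-BET762 tracer at 50 nM (200 nM for BRDT Y66A). Plates were equilibrated 1 h at rt in the dark, then 1.5 nM Eu-anti-6His was added.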

Homo sapiens [4] = species: Homo sapiens; assay: Selectivity index, difference between pIC50 for N-terminal His6-tagged human BRD3 BD1 (1 to 435 residues)/BD2 Y348A mutant expressed in Escherichia coli to pIC50 for N-terminal His6-tagged human BRD3 BD2 (1 to 435 residues)/BD1 Y73A mutant expressed in Escherichia coli
Homo sapiens [5] = species: Homo sapiens; assay: Selectivity index, difference between pIC50 for N-terminal His6-tagged human BRDT BD1 (1 to 397 residues)/ BD2 Y309A mutant expressed in Escherichia coli to pIC50 for N-terminal His6-tagged human BRDT BD2 (1 to 397 residues)/BD1 Y66A mutant expressed in Escherichia coli
[6] = target: Bromodomain testis-specific protein (Homo sapiens, UniProt Q58F21, Y309A); assay: Displacement of Alexa Fluor 647 labelled I-BET762 from N-terminal His6-tagged human BRDT BD1 (1 to 397 residues)/BD2 Y309A mutant expressed in Escherichia coli after 1 hr by TR-FRET assay
[7] = target: Bromodomain-containing protein 2 (Homo sapiens, UniProt P25440, Y113A); assay: Displacement of Alexa Fluor 647 labelled I-BET762 from N-terminal His6-tagged human BRD2 BD2 (1 to 473 residues)/BD1 Y113A mutant expressed in Escherichia coli after 1 hr by TR-FRET assay
Chain of Bromodomain-containing protein 2 (Homo sapiens, UniProt P25440, Y113A) (P25440 whole entry Y113A, the tested form may be a part): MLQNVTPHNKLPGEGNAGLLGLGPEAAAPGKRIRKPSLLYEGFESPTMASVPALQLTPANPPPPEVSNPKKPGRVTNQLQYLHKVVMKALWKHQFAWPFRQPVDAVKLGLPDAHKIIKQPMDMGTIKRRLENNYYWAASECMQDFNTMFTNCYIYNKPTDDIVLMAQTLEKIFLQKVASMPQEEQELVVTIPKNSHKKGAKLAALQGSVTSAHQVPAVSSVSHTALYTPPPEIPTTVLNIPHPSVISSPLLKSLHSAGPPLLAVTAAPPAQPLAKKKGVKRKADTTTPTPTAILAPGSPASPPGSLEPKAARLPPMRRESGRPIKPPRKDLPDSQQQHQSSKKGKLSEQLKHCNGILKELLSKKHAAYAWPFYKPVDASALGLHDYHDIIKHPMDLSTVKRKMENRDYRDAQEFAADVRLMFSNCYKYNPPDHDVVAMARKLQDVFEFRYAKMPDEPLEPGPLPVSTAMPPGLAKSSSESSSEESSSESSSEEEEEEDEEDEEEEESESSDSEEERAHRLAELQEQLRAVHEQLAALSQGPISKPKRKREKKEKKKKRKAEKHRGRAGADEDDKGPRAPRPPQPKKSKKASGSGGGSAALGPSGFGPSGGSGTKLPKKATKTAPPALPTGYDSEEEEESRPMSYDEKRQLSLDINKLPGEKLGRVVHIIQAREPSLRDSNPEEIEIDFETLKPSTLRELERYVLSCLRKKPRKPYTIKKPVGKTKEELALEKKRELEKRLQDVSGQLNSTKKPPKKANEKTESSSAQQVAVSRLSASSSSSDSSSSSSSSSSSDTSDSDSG

[8] = target: Bromodomain-containing protein 3 (Homo sapiens, UniProt Q15059, Y348A); assay: Displacement of Alexa Fluor 647 labelled I-BET762 from N-terminal His6-tagged human BRD3 BD1 (1 to 435 residues)/BD2 Y348A mutant expressed in Escherichia coli after 1 hr by TR-FRET assay
Chain of Bromodomain-containing protein 3 (Homo sapiens, UniProt Q15059, Y348A) (Q15059 2-726 Y348A limits assumed): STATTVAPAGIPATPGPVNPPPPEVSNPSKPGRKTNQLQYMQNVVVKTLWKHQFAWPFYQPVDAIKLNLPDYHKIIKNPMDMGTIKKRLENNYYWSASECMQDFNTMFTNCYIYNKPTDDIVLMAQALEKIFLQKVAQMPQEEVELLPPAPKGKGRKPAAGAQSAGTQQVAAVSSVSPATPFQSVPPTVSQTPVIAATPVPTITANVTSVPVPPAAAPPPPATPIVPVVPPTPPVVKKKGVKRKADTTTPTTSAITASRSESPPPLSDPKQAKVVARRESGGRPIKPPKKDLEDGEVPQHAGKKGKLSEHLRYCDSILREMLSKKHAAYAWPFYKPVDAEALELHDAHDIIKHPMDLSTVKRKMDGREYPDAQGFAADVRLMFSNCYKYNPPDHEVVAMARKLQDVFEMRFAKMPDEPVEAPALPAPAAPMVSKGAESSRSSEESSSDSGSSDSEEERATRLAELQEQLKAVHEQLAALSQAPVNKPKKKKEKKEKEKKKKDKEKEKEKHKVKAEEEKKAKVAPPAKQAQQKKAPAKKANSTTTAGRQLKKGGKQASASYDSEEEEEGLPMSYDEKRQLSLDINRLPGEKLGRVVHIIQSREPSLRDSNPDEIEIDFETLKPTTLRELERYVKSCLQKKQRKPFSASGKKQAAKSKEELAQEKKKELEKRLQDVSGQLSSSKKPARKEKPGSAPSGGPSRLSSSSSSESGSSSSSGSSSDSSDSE

[9] = target: Bromodomain testis-specific protein (Homo sapiens, UniProt Q58F21, Y66A); assay: Displacement of Alexa Fluor 647 labelled I-BET762 from N-terminal His6-tagged human BRDT BD2 (1 to 397 residues)/BD1 Y66A mutant expressed in Escherichia coli after 1 hr by TR-FRET assay
[10] = target: Bromodomain-containing protein 2 (Homo sapiens, UniProt P25440, Y386A); assay: Displacement of Alexa Fluor 647 labelled I-BET762 from N-terminal His6-tagged human BRD2 BD1 (1 to 473 residues)/BD2 Y386A mutant expressed in Escherichia coli after 1 hr by TR-FRET assay
Chain of Bromodomain-containing protein 2 (Homo sapiens, UniProt P25440, Y386A) (P25440 whole entry Y386A, the tested form may be a part): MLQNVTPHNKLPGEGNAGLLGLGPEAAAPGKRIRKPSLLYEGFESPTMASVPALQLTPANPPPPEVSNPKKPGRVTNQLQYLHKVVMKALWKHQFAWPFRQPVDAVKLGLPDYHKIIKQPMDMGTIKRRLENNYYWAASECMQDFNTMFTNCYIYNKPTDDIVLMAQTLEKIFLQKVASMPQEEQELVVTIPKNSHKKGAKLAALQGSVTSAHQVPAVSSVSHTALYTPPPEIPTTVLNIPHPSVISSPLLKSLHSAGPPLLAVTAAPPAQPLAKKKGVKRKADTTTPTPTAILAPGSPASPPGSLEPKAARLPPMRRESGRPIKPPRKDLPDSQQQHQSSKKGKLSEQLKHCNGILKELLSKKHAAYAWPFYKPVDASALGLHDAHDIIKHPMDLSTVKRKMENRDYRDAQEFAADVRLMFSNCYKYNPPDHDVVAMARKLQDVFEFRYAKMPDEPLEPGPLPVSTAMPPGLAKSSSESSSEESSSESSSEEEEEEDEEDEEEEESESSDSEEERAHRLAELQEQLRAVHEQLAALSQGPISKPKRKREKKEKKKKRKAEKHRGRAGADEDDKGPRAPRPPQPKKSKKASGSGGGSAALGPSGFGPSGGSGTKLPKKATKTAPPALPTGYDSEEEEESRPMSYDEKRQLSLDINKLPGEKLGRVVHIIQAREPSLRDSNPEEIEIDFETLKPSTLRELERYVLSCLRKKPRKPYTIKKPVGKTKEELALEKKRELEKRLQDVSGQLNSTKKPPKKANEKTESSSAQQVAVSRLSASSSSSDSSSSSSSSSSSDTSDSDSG

Homo sapiens [11] = species: Homo sapiens; assay: Selectivity index, difference between pIC50 for N-terminal His6-tagged human BRD2 BD1 (1 to 473 residues)/ BD2 Y386A mutant expressed in Escherichia coli to pIC50 for N-terminal His6-tagged human BRD2 BD2 (1 to 473 residues)/BD1 Y113A mutant expressed in Escherichia coli
[12] = Tmax in CD1 mouse at 10 mg/kg, ip measured up to 12 hrs by reverse-phase LC-MS/MS analysis; type: ADME, organism-based; conditions: in vivo
Procedure, shortened: (§1)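 Three male CD1 mice (30–33 g) given a single ip dose of 10 mg/kg, formulated at 2 mg/mL in 10% Kleptose in saline at pH 5 and dosed at 5 mL/kg. Serial tail-vein blood (ca. 20 µL) was taken up to 12 h, with a terminal cardiac sample at 24 h. Blood was diluted 1:1 with water, extracted by acetonitrile protein precipitation with internal standard, and quantified by reverse-phase LC-MS/MS (positive ion) against standards in control blood. Values are mean of n = 3.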

[13] = AUCinfinity in CD1 mouse at 10 mg/kg, ip measured up to 12 hrs by reverse-phase LC-MS/MS analysis; type: ADME, organism-based; design: dose 10 mg/kg, time infinity, route intraperitoneal; conditions: in vivo; procedure, shortened: as §1
MV4-11 = assay: Growth inhibition of human MV4-11 cells incubated for 72 hrs by Cell-titre glo assay; type: functional, cell-based; conditions: MV4-11, 72 h
[14] = Elimination half life in CD1 mouse at 10 mg/kg, ip measured up to 7 hrs by reverse-phase LC-MS/MS analysis; type: ADME, organism-based; conditions: in vivo, read-out: beta t1/2 (converted); procedure, shortened: as §1
Blood [15] = assay: Antiinflammatory activity in human whole blood assessed as reduction in LPS-induced IL-6 production preincubated for 30 mins followed by LPS challenge and measured after overnight incubation by mesoscale assay; type: functional, tissue-based
[16] = Unbound fraction in CD1 mouse blood at 200 to 1000 ng/ml incubated for 4 hrs by LC-MS/MS-based rapid equilibrium dialysis method; type: ADME, tissue-based
[17] = Terminal half life in CD1 mouse at 10 mg/kg, ip measured after 7 to 24 hrs by reverse-phase LC-MS/MS analysis; type: ADME, organism-based; conditions: in vivo, read-out: beta t1/2 (converted); procedure, shortened: as §1
[18] = Cmax in CD1 mouse at 10 mg/kg, ip measured up to 12 hrs by reverse-phase LC-MS/MS analysis; type: ADME, organism-based; design: dose 10 mg/kg, route intraperitoneal; conditions: in vivo; procedure, shortened: as §1
[19] = target: T1, Bromodomain-containing protein 3 (Homo sapiens, UniProt Q15059); assay: Binding affinity to BRD3 BD1 (unknown origin) by isothermal titration calorimetric method
T1 sequence (Q15059 whole entry): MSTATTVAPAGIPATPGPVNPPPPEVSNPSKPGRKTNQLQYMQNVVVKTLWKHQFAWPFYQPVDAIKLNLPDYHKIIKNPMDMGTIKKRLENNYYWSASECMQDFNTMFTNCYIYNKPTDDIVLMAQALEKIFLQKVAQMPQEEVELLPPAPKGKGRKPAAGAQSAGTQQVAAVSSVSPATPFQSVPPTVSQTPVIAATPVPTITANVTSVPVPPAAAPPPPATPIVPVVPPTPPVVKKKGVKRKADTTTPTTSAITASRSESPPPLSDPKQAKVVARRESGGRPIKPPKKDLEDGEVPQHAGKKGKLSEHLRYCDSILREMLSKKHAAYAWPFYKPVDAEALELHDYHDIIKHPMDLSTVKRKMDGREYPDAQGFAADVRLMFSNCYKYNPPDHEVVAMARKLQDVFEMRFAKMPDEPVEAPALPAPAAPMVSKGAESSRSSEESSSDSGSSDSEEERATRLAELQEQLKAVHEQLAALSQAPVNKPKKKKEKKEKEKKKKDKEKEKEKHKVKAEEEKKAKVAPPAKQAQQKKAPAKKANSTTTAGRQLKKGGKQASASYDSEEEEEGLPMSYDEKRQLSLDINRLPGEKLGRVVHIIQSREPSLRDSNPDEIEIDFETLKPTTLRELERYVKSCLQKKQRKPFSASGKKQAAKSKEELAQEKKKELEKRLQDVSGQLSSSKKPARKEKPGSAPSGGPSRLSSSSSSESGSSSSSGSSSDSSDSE

[20] = target: T2, Bromodomain-containing protein 2 (Homo sapiens, UniProt P25440); assay: Binding affinity to BRD2 BD1 (unknown origin) by isothermal titration calorimetric method
T2 sequence (P25440 whole entry): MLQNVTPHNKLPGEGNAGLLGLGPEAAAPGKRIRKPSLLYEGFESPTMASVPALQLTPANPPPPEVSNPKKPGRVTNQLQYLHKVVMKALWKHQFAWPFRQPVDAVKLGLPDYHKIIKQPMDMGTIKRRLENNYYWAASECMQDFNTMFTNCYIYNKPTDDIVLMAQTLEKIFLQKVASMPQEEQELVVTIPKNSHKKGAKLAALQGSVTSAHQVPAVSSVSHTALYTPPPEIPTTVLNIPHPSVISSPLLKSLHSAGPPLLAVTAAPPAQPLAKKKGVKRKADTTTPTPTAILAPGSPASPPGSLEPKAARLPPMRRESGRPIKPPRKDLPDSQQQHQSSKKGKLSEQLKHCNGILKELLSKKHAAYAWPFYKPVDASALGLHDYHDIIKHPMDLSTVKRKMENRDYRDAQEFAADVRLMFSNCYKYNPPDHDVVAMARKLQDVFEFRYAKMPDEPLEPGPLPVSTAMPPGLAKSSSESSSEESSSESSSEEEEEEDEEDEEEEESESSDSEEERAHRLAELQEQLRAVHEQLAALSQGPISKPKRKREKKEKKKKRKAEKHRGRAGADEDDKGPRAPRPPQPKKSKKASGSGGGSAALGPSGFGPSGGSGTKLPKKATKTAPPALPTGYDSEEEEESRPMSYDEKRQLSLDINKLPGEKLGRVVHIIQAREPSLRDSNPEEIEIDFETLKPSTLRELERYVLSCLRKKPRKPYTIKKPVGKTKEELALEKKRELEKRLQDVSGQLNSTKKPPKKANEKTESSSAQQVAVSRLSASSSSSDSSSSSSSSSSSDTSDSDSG

[21] = target: T2, Bromodomain-containing protein 2; assay: Binding affinity to BRD2 BD2 (unknown origin) by isothermal titration calorimetric method
[22] = target: T1, Bromodomain-containing protein 3; assay: Binding affinity to BRD3 BD2 (unknown origin) by isothermal titration calorimetric method
PBMC [23] = assay: Antiinflammatory activity in human PBMC assessed as reduction in LPS-induced IL-6 production incubated for 18 to 24 hrs by mesoscale assay; type: functional, cell-based
Blood [24] = assay: Antiinflammatory activity in human whole blood assessed as reduction in LPS-induced MCP1 production preincubated for 30 mins followed by LPS challenge and measured after overnight incubation by mesoscale assay; type: functional, tissue-based
PBMC [25] = assay: Antiinflammatory activity in human PBMC assessed as reduction in LPS-induced MCP1 production incubated for 18 to 24 hrs by mesoscale assay; type: functional, cell-based

SMILES: CC(=O)NCCCOc1cc2c(cc1-c1c(C)noc1C)ncc1c2n(C(C)c2ccccn2)c(=O)n1C (stereo unspecified)
- IC50 [1]: 3160 nM
- IC50 [2]: 794 nM

SMILES: Cc1noc(C)c1-c1cc2ncc3c(c2cc1OCCCO)n(C(C)c1ccccn1)c(=O)n3C (stereo unspecified)
- IC50 [1]: 6310 nM
- IC50 [2]: 501 nM

SMILES: COCc1nc2cnc3cc(-c4c(C)noc4C)c(OC)cc3c2n1[C@H](C)c1ccccc1
- IC50 [3]: 15.8 nM
- IC50 [1]: 39.8 nM
- Selectivity Index (Homo sapiens [4]): 1.6
- Selectivity Index (Homo sapiens [5]): 13
- IC50 [6]: 25.1 nM
- IC50 [7]: 39.8 nM
- IC50 [8]: 10 nM
- IC50 [9]: 316 nM
- IC50 [10]: 12.6 nM
- IC50 [2]: 10 nM
- Selectivity Index (Homo sapiens [11]): 3.2

SMILES: COCc1nc2cnc3cc(-c4c(C)noc4C)c(OC[C@H]4CCNC4)cc3c2n1[C@H](C)c1ccccc1 [GSK778]
- Tmax [12]: 15 to 30 min
- AUC(0-inf) [13]: 3.34 µM·h
- IC50 (MV4-11): 100 nM
- IC50 [3]: 1000 nM
- half-life [14]: 54 min
- IC50 (Blood [15]): 251 nM
- fraction unbound at 4 h [16]: 0.08
- half-life [17]: 492 min
- IC50 [7]: 3160 nM
- Cmax [18]: 2400 nM
- IC50 [10]: 79.4 nM

SMILES: Cc1noc(C)c1-c1cc2ncc3c(c2cc1C(=O)O)n(C(C)c1ccccn1)c(=O)n3C (stereo unspecified)
- IC50 [1]: > 50100 nM
- IC50 [2]: 12600 nM

SMILES: Cc1noc(C)c1-c1cc2ncc3c(c2cc1OCC(=O)O)n([C@H](C)c1ccccn1)c(=O)n3C
- IC50 [1]: 12600 nM
- IC50 [2]: 2000 nM

SMILES: Cc1noc(C)c1-c1cc2ncc3c(c2cc1O[C@H]1CCNC1)n(C(C)c1ccccn1)c(=O)n3C (mixture of isomers)
- IC50 [1]: > 50100 nM
- IC50 [2]: 6310 nM

SMILES: Cc1noc(C)c1-c1cc2ncc3c(c2cc1O[C@H]1C[C@H](N)C1)n(C(C)c1ccccn1)c(=O)n3C (stereo partly specified)
- IC50 [1]: 3160 nM
- IC50 [2]: 79.4 nM

SMILES: Cc1noc(C)c1-c1cc2ncc3c(c2cc1OC[C@@H]1CCNC1)n(C(C)c1ccccn1)c(=O)n3C (mixture of isomers)
- IC50 [1]: 31600 nM
- IC50 [2]: 794 nM

SMILES: Cc1noc(C)c1-c1cc2ncc3c(c2cc1OCCCN(C)C)n([C@H](C)c1ccccn1)c(=O)n3C
- IC50 [1]: > 50100 nM
- IC50 [2]: 1000 nM

SMILES: Cc1noc(C)c1-c1cc2ncc3c(c2cc1OCC1CCNCC1)n(C(C)c1ccccn1)c(=O)n3C (stereo unspecified)
- IC50 [1]: 39800 nM
- IC50 [2]: 794 nM

SMILES: Cc1noc(C)c1-c1cc2ncc3c(c2cc1OCCCN)n(C(C)c1ccccn1)c(=O)n3C (stereo unspecified)
- IC50 [1]: 15800 nM
- IC50 [2]: 631 nM

SMILES: Cc1noc(C)c1-c1cc2ncc3c(c2cc1CC(=O)O)n(C(C)c1ccccn1)c(=O)n3C (stereo unspecified)
- IC50 [1]: > 50100 nM
- IC50 [2]: > 50100 nM

SMILES: COc1cc2c(cc1-c1c(C)noc1C)ncc1c2n([C@H](C)c2ccccn2)c(=O)n1C
- IC50 [1]: 501 nM
- IC50 [2]: 50.1 nM

SMILES: CC(=O)NCCCCn1c2c(c3ccccc31)C(=O)NCC2
- Kd [19]: 3300 to 8600 nM
- Kd [20]: 3300 to 8600 nM
- Kd [21]: > 300000 nM
- Kd [22]: > 300000 nM

SMILES: Cc1noc(C)c1-c1cc2ncc3c(c2cc1O[C@H]1C[C@@H](N)C1)n(C(C)c1ccccn1)c(=O)n3C (stereo partly specified)
- IC50 [1]: 10000 nM
- IC50 [2]: 251 nM

SMILES: COc1cc2c(cc1-c1c(C)noc1C)ncc1[nH]c(=O)n([C@H](C)c3ccccn3)c12
- IC50 (PBMC [23]): 126 nM
- IC50 (MV4-11): 100 nM
- IC50 [3]: 79.4 nM
- IC50 (Blood [15]): 1000 nM
- IC50 [6]: 126 nM
- IC50 (Blood [24]): 200 nM
- IC50 [8]: 31.6 nM
- IC50 (PBMC [25]): 39.8 nM
- IC50 [9]: 1580 nM

SMILES: Cc1noc(C)c1-c1cc2ncc3c(c2cc1O[C@@H]1CCNC1)n([C@H](C)c1ccccn1)c(=O)n3C
- IC50 [1]: 50100 nM
- IC50 [2]: 1260 nM

SMILES: Cc1noc(C)c1-c1cc2ncc3c(c2cc1OCCN(C)C)n([C@H](C)c1ccccn1)c(=O)n3C
- IC50 [1]: > 50100 nM
- IC50 [2]: 2000 nM

SMILES: Cc1noc(C)c1-c1cc2ncc3c(c2cc1OCCN)n(C(C)c1ccccn1)c(=O)n3C (stereo unspecified)
- IC50 [1]: 31600 nM
- IC50 [2]: 1260 nM

SMILES: COc1ccc2c(c1)C(c1ccc(Cl)cc1)=N[C@@H](NC(=O)OCc1ccccc1)c1nnc(C)n1-2
- IC50 (PBMC [23]): 316 nM
- IC50 (MV4-11): 200 nM
- IC50 (Blood [15]): 1580 nM
- IC50 (Blood [24]): 200 nM
- IC50 (PBMC [25]): 50.1 nM

SMILES: Cc1noc(C)c1-c1cc2ncc3c(c2cc1OC[C@H]1CCNC1)n(C(C)c1ccccn1)c(=O)n3C (mixture of isomers)
- IC50 [1]: 25100 nM
- IC50 [2]: 501 nM

SMILES: CNCCCOc1cc2c(cc1-c1c(C)noc1C)ncc1c2n(C(C)c2ccccn2)c(=O)n1C (stereo unspecified)
- IC50 [1]: 25100 nM
- IC50 [2]: 1000 nM
